# Calls of active or inactive are those of the source. The rule behind the calls is not given here.
# Assays:
# Leishmania donovani [1] = test: Antileishmanial activity against Leishmania donovani MHOM/IN/1983/AG83 promastigotes infected BALB/c mouse assessed as reduction in spleen parasite burden at 12.5 mg/kg, ip administered two times per week for 4 weeks relative to control; format: functional; set-up: scale not given: the % may be the effect or the level left; settings: route intraperitoneal
# Summary of the method: (§1)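 BALB/c mice (4-6 weeks) were infected iv with 2 × 10^7 freshly transformed promastigotes. One month later, groups were dosed ip in 0.2% Tween 80 in PBS (0.02 M), twice weekly for one month (8 doses); controls got vehicle only. Mice were killed one month post-treatment and spleen and liver were weighed. Parasite load came from Giemsa impression smears as organ weight (mg) × amastigotes per cell nucleus × 2 × 10^5. Values are mean ± S.E. of 5 mice; unpaired t-test.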
# Leishmania donovani [2] = test: Antileishmanial activity against Leishmania donovani MHOM/IN/1983/AG83 promastigotes infected BALB/c mouse assessed as liver weight at 12.5 mg/kg, ip administered two times per week for 4 weeks; format: functional; settings: route intraperitoneal; summary of the method: as §1
# Mus musculus [3] = test: Toxicity in BALB/c mouse assessed as effect on serum glutamate pyruvate transaminase levels at 5.5 mg/kg, ip administered two times per week for 4 weeks; format: organism-based; set-up: dose 5.5 mg/kg, route intraperitoneal; settings: in vivo, 672 h
# Summary of the method: (§2)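 Normal BALB/c mice were dosed ip twice per week for 4 weeks. Blood was collected one month after treatment, and serum SGPT and SGOT (IU/l) and blood urea (mg/dl) were measured with commercial kits and compared with untreated normal mice.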
# Mus musculus [4] = test: Toxicity in BALB/c mouse assessed as effect on serum glutamate pyruvate transaminase levels at 12.5 mg/kg, ip administered two times per week for 4 weeks; format: organism-based; set-up: dose 12.5 mg/kg, route intraperitoneal; settings: in vivo, 672 h; summary of the method: as §2
# Mus musculus [5] = test: Toxicity in BALB/c mouse assessed as effect on blood urea levels at 5.5 mg/kg, ip administered two times per week for 4 weeks; format: organism-based; set-up: dose 5.5 mg/kg, route intraperitoneal; settings: in vivo, 672 h; summary of the method: as §2
# Mus musculus [6] = test: Toxicity in BALB/c mouse assessed as effect on blood urea levels at 12.5 mg/kg, ip administered two times per week for 4 weeks; format: organism-based; set-up: dose 12.5 mg/kg, route intraperitoneal; settings: in vivo, 672 h; summary of the method: as §2
# Bacillus licheniformis = test: Antibacterial activity against […] Bacillus licheniformis NCTC 10341 after 24 hrs by agar dilution method; format: functional; settings: NCTC 10341, 24 h
# Summary of the method: (§3)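 Agar dilution MIC. Compound dissolved in sterile 0.2% DMSO, diluted in distilled water and mixed into molten nutrient agar (pH 7.2–7.4) at 5, 10, 25, 50; plate with 0.2% DMSO as control. Gram-positives grown 18 h in nutrient broth, Gram-negatives in peptone water. Stationary-phase suspension set to 0.5 McFarland, diluted 1:100, spot-inoculated at about 10^5 CFU per loopful. Plates held 24 h at 37 °C (up to 72 h if needed). MIC is the lowest level with no growth.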
# Salmonella typhimurium = test: Antibacterial activity against Salmonella Typhimurium NCTC 74 after 24 hrs by agar dilution method; format: functional, Salmonella enterica subsp. enterica serovar Typhimurium; settings: Salmonella enterica, NCTC 74, 24 h; summary of the method: as §3
# Shigella dysenteriae [7] = test: Antibacterial activity against Shigella dysenteriae 6 NCTC 100/54 at 5 ug/ml after 24 hrs by agar dilution method; format: functional, organism-based
# Shigella dysenteriae [8] = test: Antibacterial activity against Shigella dysenteriae 6 NCTC 100/54 after 24 hrs by agar dilution method; format: functional; settings: 6 NCTC 100/54, 24 h
# Escherichia coli [9] = test: Antibacterial activity against Escherichia coli K-12 Row at 25 ug/ml after 24 hrs by agar dilution method; format: functional, organism-based; summary of the method: as §3
# Escherichia coli [10] = test: Antibacterial activity against Escherichia coli ATCC 25938 at 10 ug/ml after 24 hrs by agar dilution method; format: functional, organism-based; summary of the method: as §3
# Escherichia coli [11] = test: Antibacterial activity against Escherichia coli ATCC 25938 at 50 ug/ml after 24 hrs by agar dilution method; format: functional; settings: ATCC 25938, 24 h; summary of the method: as §3
# Vibrio cholerae = test: Antibacterial activity against Vibrio cholerae 582 at 5 ug/ml after 24 hrs by agar dilution method; format: functional; settings: Vibrio cholerae, 582, 24 h
# Proteus mirabilis [12] = test: Antibacterial activity against Proteus mirabilis 7 at 10 ug/ml after 24 hrs by agar dilution method; format: functional, organism-based; summary of the method: as §3
# Proteus mirabilis [13] = test: Antibacterial activity against Proteus mirabilis 7 at 25 ug/ml after 24 hrs by agar dilution method; format: functional, organism-based; summary of the method: as §3
# Staphylococcus aureus = test: Antibacterial activity against Staphylococcus aureus ML145 at 50 ug/ml after 24 hrs by agar dilution method; format: functional; settings: ML145, 24 h; summary of the method: as §3
# Proteus mirabilis [14] = test: Antibacterial activity against Proteus mirabilis 175 at 5 ug/ml after 24 hrs by agar dilution method; format: functional, organism-based; summary of the method: as §3
# Proteus mirabilis [15] = test: Antibacterial activity against Proteus mirabilis 175 at 10 ug/ml after 24 hrs by agar dilution method; format: functional, organism-based; summary of the method: as §3
# Proteus mirabilis [16] = test: Antibacterial activity against Proteus mirabilis 175 at 25 ug/ml after 24 hrs by agar dilution method; format: functional, organism-based; summary of the method: as §3
# Proteus mirabilis [17] = test: Antibacterial activity against Proteus mirabilis 175 at 50 ug/ml after 24 hrs by agar dilution method; format: functional; settings: Proteus mirabilis, 175, 24 h; summary of the method: as §3
# Pseudomonas aeruginosa = test: Antibacterial activity against Pseudomonas aeruginosa ATCC 27853 at 25 ug/ml after 24 hrs by agar dilution method; format: functional; settings: ATCC 27853, 24 h; summary of the method: as §3
# Shigella dysenteriae [18] = test: Antibacterial activity against Shigella dysenteriae 7 NCTC 519/66 at 5 ug/ml after 24 hrs by agar dilution method; format: functional, organism-based
# Shigella dysenteriae [19] = test: Antibacterial activity against Shigella dysenteriae 7 NCTC 519/66 at 50 ug/ml after 24 hrs by agar dilution method; format: functional; settings: 7 NCTC 519/66, 24 h
# Leishmania donovani [20] = test: Antileishmanial activity against Leishmania donovani MHOM/IN/1983/AG83 promastigotes assessed as induction of membrane blebbing at 2 ug/ml after 2 hrs by transmission electron microscopy; format: functional, organism-based
# Summary of the method: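 Log-phase promastigotes, grown at 22 °C in M199 with 10% FBS, were exposed for 2 h to the compound; controls received 0.1% DMSO alone. Cells were then sectioned, stained on copper grids with uranyl acetate and lead acetate for 10-15 min each, and examined by TEM for ultrastructural changes.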
# Leishmania donovani [21] = test: Antileishmanial activity against Leishmania donovani MHOM/IN/1983/AG83 promastigotes assessed as induction of chromatin condensation at 2 ug/ml after 2 hrs by transmission electron microscopy; format: functional, organism-based
# [22] = Down regulation of IL6 release Leishmania donovani MHOM/IN/1983/AG83 infected interferon gamma-stimulated golden Syrian hamster peritoneal macrophages; format: functional, cell-based; settings: Mesocricetus auratus; Macrophage
# [23] = Down regulation of TNFalpha release Leishmania donovani MHOM/IN/1983/AG83 infected bacterial liposaccharide-stimulated golden Syrian hamster peritoneal macrophages; format: functional, cell-based; settings: Mesocricetus auratus; Macrophage
# Leishmania donovani [24] = test: Antileishmanial activity against Leishmania donovani MHOM/IN/1983/AG83 amastigotes by Giemsa staining; format: functional, organism-based
# Summary of the method: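 Peritoneal macrophages from thioglycolate-elicited exudate (~2×10^6/ml), adhered overnight on coverslips in RPMI-1640 + 10% FBS at 37 °C, 5% CO2. Infected 6 h with stationary-phase AG83 promastigotes (2×10^7/ml), washed, then exposed 24 h to 0.5, 1, 3, 5, 10 compound. Methanol-fixed, Giemsa-stained; amastigotes per 200 macrophages counted against untreated controls.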
compound,measurement,setting,value
Clc1ccc(OCOc2ccc(Cl)c3cccnc23)c2ncccc12,Activity,Leishmania donovani [1],95%
same,Activity,Leishmania donovani [2],900 mg
same,Activity,Mus musculus [3],Non-toxic
same,Activity,Mus musculus [4],Non-toxic
same,Activity,Mus musculus [5],Non-toxic
same,Activity,Mus musculus [6],Non-toxic
same,MIC,Bacillus licheniformis,50 mg/L
same,MIC,Salmonella typhimurium,50 mg/L
same,Activity,Shigella dysenteriae [7],inactive
same,MIC,Shigella dysenteriae [8],50 mg/L
same,Activity,Escherichia coli [9],inactive
same,Activity,Escherichia coli [10],inactive
same,inhibition at 50 µg/mL,Escherichia coli [11],100%
same,inhibition at 5 µg/mL,Vibrio cholerae,100%
same,Activity,Proteus mirabilis [12],inactive
same,Activity,Proteus mirabilis [13],inactive
same,inhibition at 50 µg/mL,Staphylococcus aureus,100%
same,Activity,Proteus mirabilis [14],inactive
same,Activity,Proteus mirabilis [15],inactive
same,Activity,Proteus mirabilis [16],inactive
same,inhibition at 50 µg/mL,Proteus mirabilis [17],100%
same,inhibition at 25 µg/mL,Pseudomonas aeruginosa,100%
same,Activity,Shigella dysenteriae [18],inactive
same,inhibition at 50 µg/mL,Shigella dysenteriae [19],100%
same,Activity,Leishmania donovani [20],Active
same,Activity,Leishmania donovani [21],Active
same,Activity,[22],Active
same,Activity,[23],Active
same,IC50,Leishmania donovani [24],2.1 mg/L

# From ChEMBL document CHEMBL1153864, “Phase transfer catalyzed synthesis of bis-quinolines: antileishmanial activity in experimental visceral leishmaniasis and in vitro antibacterial evaluation” (Eur J Med Chem, 2009)
